Values after ≈ are worked out from the molar mass of the structure shown.

This assay deals with WI-38 VA13. Nature of the assay: Cytotoxicity against VA13 cell line; Expressed as effective concentration. The assay is classed as functional, cell-based. The following applies: Homo sapiens. In outline: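 Human tumorigenic VA13 cells grown in MEM-E with penicillin/streptomycin and 10% fetal calf serum, seeded at 1.5–3.0×10³ cells/well, cultured 2–3 days. Compounds in DMSO (final <0.5%) added for 24 h, then washed out and cells cultured a further 3 days in fresh medium. XTT with phenazine methosulfate added for 2.5 h, OD450 read. Viability computed relative to untreated and cell-free blanks; EC50 taken from dose–response curve.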
For `Cc1c(C(=O)c2ccccn2)oc2cc(-c3ccccc3)cc(O)c12`, the EC50 – broadly, the concentration that produces a half-maximal response – stood at 0.6 µg/mL (≈ 1.82 µM).

`Cc1c(C(=O)C2CCCCC2)oc2cc(-c3ccccc3)cc(O)c12` came in with an EC50 of 0.45 µg/mL (≈ 1.35 µM).

Consider `CC(=O)c1oc2cc(-c3ccccc3)cc(O)c2c1C`, for which the EC50 was 0.08 µg/mL (≈ 0.3 µM).

Turning to `COc1ccc(CCOC(=O)c2oc3cc(-c4ccccc4)cc(O)c3c2C)cc1`, a half-maximal response (EC50) required 0.02 µg/mL (≈ 0.0497 µM).

Consider `Cc1c(C(=O)c2cccc(OC(C)C)c2)oc2cc(-c3ccccc3)cc(O)c12`, for which it took 0.35 µg/mL (≈ 0.906 µM) to reach a half-maximal effect (EC50).

In the case of `Cc1c(C(=O)CCc2ccccc2)oc2cc(-c3ccccc3)cc(O)c12`, the concentration for a half-maximal effect (EC50) is more than 4 µg/mL.

`CCC(=O)c1oc2cc(-c3ccccc3)cc(O)c2c1C`: a half-maximal effect (EC50) was put at 0.27 µg/mL (≈ 0.963 µM).

As for `Cc1c(C(=O)Cc2ccccc2)oc2cc(-c3ccccc3)cc(O)c12`, the EC50 was more than 4 µg/mL.

Take `CCOC(=O)c1oc2cc(-c3ccccc3)cc(O)c2c1C`: the EC50 came out at 0.04 µg/mL (≈ 0.135 µM).

`COc1ccc(C(=O)c2oc3cc(-c4ccccc4)cc(O)c3c2C)c(OC)c1` displayed an EC50 of 0.04 µg/mL (≈ 0.103 µM).

`COc1ccc(C(=O)c2oc3cc(-c4ccccc4)cc(O)c3c2C)cc1OC`: the concentration for a half-maximal effect (EC50) came out at 0.45 µg/mL (≈ 1.16 µM).

Take `Cc1c(C(=O)c2ccccc2-c2ccccc2)oc2cc(-c3ccccc3)cc(O)c12`: the concentration for a half-maximal effect (EC50) came out at 0.1 µg/mL (≈ 0.247 µM).

The compound `Cc1c(C(=O)c2cccc(C(F)(F)F)c2)oc2cc(-c3ccccc3)cc(O)c12` returned a half-maximal effective concentration (EC50) of more than 4 µg/mL.

With `Cc1c(C(=O)O)oc2cc(-c3ccccc3)cc(O)c12`, the half-maximal effective concentration (EC50) was more than 4 µg/mL.

`CCc1ccc(C(=O)c2oc3cc(-c4ccccc4)cc(O)c3c2C)cc1` gave an EC50 of more than 4 µg/mL.

In turn, `Cc1c(C(=O)NCCc2ccccn2)oc2cc(-c3ccccc3)cc(O)c12` registered a concentration giving a half-maximal response (EC50) of 1.5 µg/mL (≈ 4.03 µM).

`COc1ccc(OC)c(C(=O)c2oc3cc(-c4ccccc4)cc(O)c3c2C)c1` came in with an EC50 of 0.09 µg/mL (≈ 0.232 µM).

`COc1ccc(C(=O)c2oc3cc(-c4ccccc4)cc(O)c3c2C)cc1` had an EC50 of 0.28 µg/mL (≈ 0.781 µM).

In turn, `Cc1c(C(=O)c2cnc3ccccc3c2)oc2cc(-c3ccccc3)cc(O)c12` gave a concentration giving a half-maximal response (EC50) of more than 4 µg/mL.

For the compound `CCCCC(=O)c1oc2cc(-c3ccccc3)cc(O)c2c1C`, the 50% effective concentration (EC50) was 2 µg/mL (≈ 6.49 µM).

As for `Cc1c(C(=O)c2ccccc2)oc2cc(-c3ccccc3)cc(O)c12`, the 50% effective concentration (EC50) was 0.6 µg/mL (≈ 1.83 µM).

Turning to `Cc1c(C(=O)c2ccc(F)c(F)c2)oc2cc(-c3ccccc3)cc(O)c12`, the EC50 is 0.4 µg/mL (≈ 1.1 µM).

Consider `COc1ccccc1C(=O)c1oc2cc(-c3ccccc3)cc(O)c2c1C`, for which a half-maximal effect (EC50) was put at 0.09 µg/mL (≈ 0.251 µM).

`Cc1c(C(=O)c2nccs2)oc2cc(-c3ccccc3)cc(O)c12` returned an EC50 of 0.4 µg/mL (≈ 1.19 µM).

In the case of `Cc1c(C(=O)c2cncnc2)oc2cc(-c3ccccc3)cc(O)c12`, the concentration giving a half-maximal response (EC50) came out at 0.7 µg/mL (≈ 2.12 µM).

Compound `Cc1c(C(=O)c2ccc(CN(C)C)cc2)oc2cc(-c3ccccc3)cc(O)c12` returned an EC50 of more than 4 µg/mL.

`Cc1c(C(=O)c2ccc(Oc3ccccc3)cc2)oc2cc(-c3ccccc3)cc(O)c12`: the EC50 was more than 4 µg/mL.

Compound `Cc1c(C(=O)c2cccs2)oc2cc(-c3ccccc3)cc(O)c12` gave a half-maximal effective concentration (EC50) of 2 µg/mL (≈ 5.98 µM).

On to `Cc1c(C(=O)c2ccc(N(C)C)cc2)oc2cc(-c3ccccc3)cc(O)c12`, for which the EC50 was more than 4 µg/mL.

`Cc1c(C(=O)OC(C)C)oc2cc(-c3ccccc3)cc(O)c12` gave a 50% effective concentration (EC50) of 0.06 µg/mL (≈ 0.193 µM).

`COCc1ccccc1C(=O)c1oc2cc(-c3ccccc3)cc(O)c2c1C` returned an EC50 of 0.1 µg/mL (≈ 0.269 µM).

`CCCC(=O)c1oc2cc(-c3ccccc3)cc(O)c2c1C`: the concentration for a half-maximal effect (EC50) was 0.59 µg/mL (≈ 2 µM).

Take `COc1ccc(C(=O)c2oc3cc(-c4ccccc4)cc(O)c3c2C)c(C(F)(F)F)c1`: a half-maximal response (EC50) required 0.4 µg/mL (≈ 0.938 µM).

On to `COc1ccc(CCOC(=O)c2oc3cc(-c4ccccc4)cc(O)c3c2C)cc1OC`, for which the half-maximal effective concentration (EC50) is 0.021 µg/mL (≈ 0.0486 µM).

As for `Cc1ncsc1CCOC(=O)c1oc2cc(-c3ccccc3)cc(O)c2c1C`, a half-maximal response (EC50) required 0.055 µg/mL (≈ 0.14 µM).

In the case of `Cc1c(C(=O)C(C)(C)C)oc2cc(-c3ccccc3)cc(O)c12`, a half-maximal response (EC50) required 0.41 µg/mL (≈ 1.33 µM).

`Cc1c(C(=O)C(C)C)oc2cc(-c3ccccc3)cc(O)c12` came in with a 50% effective concentration (EC50) of 0.41 µg/mL (≈ 1.39 µM).

Compound `Cc1c(C(=O)c2cccc(CN(C)C)c2)oc2cc(-c3ccccc3)cc(O)c12` registered a half-maximal effective concentration (EC50) of 0.09 µg/mL (≈ 0.233 µM).

For the compound `COc1cc(C(F)(F)F)ccc1C(=O)c1oc2cc(-c3ccccc3)cc(O)c2c1C`, the concentration giving a half-maximal response (EC50) was 0.26 µg/mL (≈ 0.61 µM).
